Assay results reported in PMC4681442 (Angewandte Chemie (International ed. in English), 2015).

Assays:
[1] = test system: HS-5 cells; assay: Cytotoxicity to HS-5 cells; assay type: cell-based; details: cisplatin (Figure S16)
[2] = test system: PC-12 cells; details: cisplatin; cited from earlier work
[3] = test system: A2780 cells; assay: Cell viability; assay type: cell-based; details: CDDP without adding D-1, 72 h
Summary of the method: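 MTT assay (mitochondrial reductase activity) in cisplatin-sensitive A2780 and cisplatin-resistant A2780cis cells. Cells were incubated 72 h with precursor alone, cisplatin alone, or both together. Viability was expressed relative to untreated control, with significance thresholds p≤0.001 and p≤0.0001.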

[4] = test system: SKOV3 cells; assay: Cell viability; assay type: cell-based; details: CDDP 6 μg/mL alone

In the case of [NH2][Pt]([NH2])([Cl])[Cl] [CDDP, cisplatin], the “inhibition of HS-5 cells” value [1] is given as “significantly inhibits”, the “inhibition of PC-12 cells” value [2] is given as “significantly inhibits” and the “cell viability of A2780” value [3] is given as “about 38%”. For the same compound, the “inhibition of SKOV3 cells” value ([4]; 72 h (Figure 2A)) was 48% and the “cell death of SKOV3 cells” value ([4]; 72 h, control experiment with 3) was “about 40%”.
